In article PMC6525002 (Cancer Management and Research, 2019):
Where “and” joins values, the source holds several entries; their conditions need not be identical. Equal values may be shown once.

Legend:
[1] = Phase Ib pharmacokinetics, single dose; type: in vivo, human
In short: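 Blood collected on Day 1 at 0.05 h before the first oral dose and 0.5, 1, 1.5, 2, 4, 6, 8, 10, 12 and 24 h after. Test compound quantified by LC-MS using multiple reaction monitoring, LLOQ 1 ng/mL. Cmax, AUC, CL, t1/2 and related parameters were derived from individual concentration-time profiles and summarised descriptively.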

[2] = tested on: EGFR phosphorylation; settings: in vivo, preclinical; cited from earlier work
[3] = 12 healthy volunteers, cited from earlier work
[4] = Phase Ib pharmacokinetics, multi-dosing; type: in vivo, human
In short: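 Oral test compound, flat doses twice daily for 28 days. Plasma sampled before the first daily dose on Days 8, 9, 10, 22 and 29. On Day 15, sampling ran 0.05 h predose and 0.5, 1, 1.5, 2, 4, 6, 8, 10 and 12 h post-dose. Assay by LC-MS with multiple reaction monitoring, LLOQ 1 ng/mL. Parameters were calculated from individual concentration-time profiles.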

[5] = tested on: other investigated kinases; settings: in vitro; cited from earlier work
[6] = tested on: human A431 tumor cells; settings: in vitro, cells with high expression of EGFR; cited from earlier work
[7] = tested on: advanced NSCLC with EGFR gene mutations; assay: Phase Ib clinical antitumor activity; type: in vivo, human
[8] = single dose 100 mg, N=2, mean ± SD
[9] = single dose 200 mg, N=3, mean ± SD
[10] = single dose 300 mg, N=3, mean ± SD
[11] = single dose 400 mg, N=15, mean ± SD
[12] = single dose 500 mg, N=12, mean ± SD
[13] = single dose 650 mg, N=6, mean ± SD
[14] = multi-dosing 100 mg twice daily, N=2
[15] = multi-dosing 100 mg twice daily, N=2, mean±SD
[16] = multi-dosing 200 mg twice daily, N=3, mean±SD
[17] = multi-dosing 300 mg twice daily, N=3, mean±SD
[18] = multi-dosing 400 mg twice daily, N=15, mean±SD
[19] = multi-dosing 500 mg twice daily, N=12, mean±SD
[20] = multi-dosing 650 mg twice daily, N=6, mean±SD

simotinib
bioavailability ([1]; orally administered): good bioavailability | Tmax ([1]; single dose 100 mg, N=2): 1.8 (1.5–2.0) h | AUC0-last [1, 8]: 405.6 ± 94.8 ng·h/mL | AUC0-∞ [1, 8]: 466.2 ± 129.9 ng·h/mL | CL [1, 8]: 223.1 ± 62.2 L/h | Cmax [1, 8]: 56.5 ± 18.2 ng/mL | T1/2 [1, 8]: 5.3 ± 0.3 h | Vd [1, 8]: 1,704.0±385.8 L | Tmax ([1]; single dose 200 mg, N=3): 2.0 (2.0–2.0) h | AUC0-last [1, 9]: 2,339.6±479.9 ng•hr/mL | AUC0-∞ [1, 9]: 2,955.0±564.0 ng•hr/mL | CL [1, 9]: 68.9 ± 13.2 L/h | Cmax [1, 9]: 333.0 ± 35.4 ng/mL | T1/2 [1, 9]: 12.2 ± 3.5 h | Vd [1, 9]: 1,250.1±579.7 L | Tmax ([1]; single dose 300 mg, N=3): 1.5 (1.5–2.0) h | AUC0-last [1, 10]: 2,814.0±764.5 ng•hr/mL | AUC0-∞ [1, 10]: 3,243.8±776.1 ng•hr/mL | CL [1, 10]: 95.2 ± 22.8 L/h | Cmax [1, 10]: 552.5 ± 388.2 ng/mL | T1/2 [1, 10]: 9.2 ± 1.0 h | Vd [1, 10]: 1,286.1±438.6 L | Tmax ([1]; single dose 400 mg, N=15): 2.0 (1.0–8.0) h | AUC0-last [1, 11]: 3,581.9±1,868.5 ng•hr/mL | AUC0-∞ [1, 11]: 4,962.1±3,141.7 ng•hr/mL | CL [1, 11]: 127.4 ± 117.6 L/h | Cmax [1, 11]: 566.4 ± 372.0 ng/mL | T1/2 [1, 11]: 13.3 ± 6.3 h | Vd [1, 11]: 2,097.2±1,506.8 L | Tmax ([1]; single dose 500 mg, N=12): 1.8 (0.5–4.0) h | AUC0-last [1, 12]: 3,791.0±2,741.1 ng•hr/mL | AUC0-∞ [1, 12]: 6,483.8±5,008.4 ng•hr/mL | CL [1, 12]: 200.5 ± 300.1 L/h | Cmax [1, 12]: 514.5 ± 316.4 ng/mL | T1/2 [1, 12]: 28.0 ± 33.8 h | Vd [1, 12]: 7,166.6±12,246.1 L | Tmax ([1]; single dose 650 mg, N=6): 2.0 (1.0–6.0) h | AUC0-last [1, 13]: 4,652.1±3,442.1 ng•hr/mL | AUC0-∞ [1, 13]: 7,648.4±3,028.7 ng•hr/mL | CL [1, 13]: 97.7 ± 39.2 L/h | Cmax [1, 13]: 828.5 ± 849.0 ng/mL | T1/2 [1, 13]: 29.7 ± 32.2 h | Vd [1, 13]: 3,873.8±3,378.1 L | time to Cmax, range over doses ([1]; single dose, all doses): 1.5 to 2.0 h | antitumor activity in nude xenograft model [2]: inhibiting EGFR phosphorylation | average clearance (CL) T1/2 ([3]; dose range 25–500 mg): 8 to 12 h | tolerability ([3]; phase Ia): well tolerated | T1/2, range over doses ([4]; 200–650 mg doses): 8 to 13 h | AUC0-∞ [4, 14]: 956.9 ng·h/mL | CL [4, 14]: 148.5 L/h | T1/2 [4, 14]: 6.2 h | Tmax [4, 14]: 1.0(0–2.0) h | Vd [4, 14]: 1323.3 L | AUC0-last [4, 15]: 920.4 ± 349.2 ng·h/mL | Cavg [4, 15]: 76.7 ± 29.1 ng/mL | Cmax [4, 15]: 130.3 ± 70.3 ng/mL | Cmin [4, 15]: 54.5 ± 32.1 ng/mL | Tmax ([4]; multi-dosing 200 mg twice daily, N=3): 4.0 (2.0–4.0) h | AUC0-last [4, 16]: 3,940.9±2,689.0 ng•hr/mL | AUC0-∞ [4, 16]: 6,571.6±3,241.2 ng•hr/mL | CL [4, 16]: 66.1 ± 45.1 L/h | Cavg [4, 16]: 328.4 ± 224.1 ng/mL | Cmax [4, 16]: 447.0 ± 258.8 ng/mL | Cmin [4, 16]: 207.0 ± 152.7 ng/mL | T1/2 [4, 16]: 9.6 ± 4.2 h | Vd [4, 16]: 1,050.0±1,020.6 L | Tmax ([4]; multi-dosing 300 mg twice daily, N=3): 1.5 (1.0–2.0) h | AUC0-last [4, 17]: 6,013.9±3,058.1 ng•hr/mL | AUC0-∞ [4, 17]: 9,728.6±1,648.2 ng•hr/mL | CL [4, 17]: 57.3 ± 29.1 L/h | Cavg [4, 17]: 501.2 ± 254.8 ng/mL | Cmax [4, 17]: 1,519.0±1,132.8 ng/mL | Cmin [4, 17]: 288.0 ± 117.4 ng/mL | T1/2 [4, 17]: 10.4 ± 7.8 h | Vd [4, 17]: 1,019.6±1,077.5 L | Tmax ([4]; multi-dosing 400 mg twice daily, N=15): 2.0 (0–8.0) h | AUC0-last [4, 18]: 5,245.7±2,194.4 ng•hr/mL | AUC0-∞ [4, 18]: 10,577.7±5,867.6 ng•hr/mL | CL [4, 18]: 99.5 ± 70.4 L/h | Cavg [4, 18]: 437.1 ± 182.9 ng/mL | Cmax [4, 18]: 767.9 ± 338.1 ng/mL | Cmin [4, 18]: 251.6 ± 127.0 ng/mL | T1/2 [4, 18]: 13.0 ± 11.8 h | Vd [4, 18]: 2,000.6±3,169.6 L | Tmax ([4]; multi-dosing 500 mg twice daily, N=12): 1.8 (1.0–6.0) h | AUC0-last [4, 19]: 7,819.8±1,942.3 ng•hr/mL | AUC0-∞ [4, 19]: 12,780.6±3,894.7 ng•hr/mL | CL [4, 19]: 67.7 ± 17.2 L/h | Cavg [4, 19]: 651.6 ± 161.9 ng/mL | Cmax [4, 19]: 1,396.0±534.8 ng/mL | Cmin [4, 19]: 378.3 ± 132.0 ng/mL | T1/2 [4, 19]: 8.4 ± 2.8 h | Vd [4, 19]: 811.3 ± 326.9 L | Tmax ([4]; multi-dosing 650 mg twice daily, N=6): 2.0 (1.5–8) h | AUC0-last [4, 20]: 4,615.7±1,599.7 ng•hr/mL | AUC0-∞ [4, 20]: 8,193.3±3,211.2 ng•hr/mL | CL [4, 20]: 156.3 ± 55.6 L/h | Cavg [4, 20]: 384.6 ± 133.3 ng/mL | Cmax [4, 20]: 650.8 ± 234.7 ng/mL | Cmin [4, 20]: 214.3 ± 84.8 ng/mL | T1/2 [4, 20]: 9.2 ± 1.9 h | Vd [4, 20]: 2,021.8±635.7 L | time to maximum concentration, range over doses ([4]; multiple dosing, 300, 400, 500, and 650 mg doses): 1.5 to 2.0 h | activity on other investigated kinases [5]: no significant activity | inhibition of growth of human A431 tumor cells [6]: inhibits in a dose-dependent manner | deaths during the whole study ([7]; 100 mg group): 2 deaths | deaths during the whole study ([7]; 200 mg group): 3 deaths | deaths during the whole study ([7]; 300 mg group): 1 deaths | deaths during the whole study ([7]; 400 mg group): 1 deaths | partial response in patients with brain metastases ([7]; 500 mg, 12 patients): 16.7% and 16% | partial response in patients with brain metastases ([7]; 650 mg, 6 patients): 50% | stable disease as best response ([7]; 41 patients, RECIST 1.1): 46.3% | deaths during the whole study (treatment phase and follow-up period) ([7]; all doses): 7 deaths | survival rate at 1-year ([7]; all doses): 88.2% | median PFS ([7]; all doses, Kaplan–Meier, 95%CI 4.7, 12.1): 9.9 months | median OS ([7]; all doses, Kaplan–Meier, 95%CI 12.3, 22.5): 14.6 months | patients with brain metastases who achieved partial response on these metastases ([7]; of the 18 patients with brain metastases): 5 patients
